# Measurements from article PMC4958353 (Drug Design, Development and Therapy, 2016).
# Key:
# M. tuberculosis H37Rv = assay: microplate Alamar Blue assay, in vitro anti-TB activity; type: cell-based; details: Mycobacterium tuberculosis
# in vitro = details: human
# [1] = pKa by reverse-phase HPLC; type: physicochemical
# human serum albumin = human serum albumin (Homo sapiens, UniProt P02768); assay: protein binding by reverse-phase HPLC on human serum albumin column; type: in vitro ADME
# [2] = human liver microsomal stability; type: in vitro ADME; details: HLM incubation
# Method in brief: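 Test compound incubated with human liver microsomes. The percentage of parent compound remaining was read at 15 min, 30 min, 1 h and 2 h of incubation.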
# [3] = compared with compound 10b (90.5%); cited from earlier work
# Chain of human serum albumin (P02768 25-609): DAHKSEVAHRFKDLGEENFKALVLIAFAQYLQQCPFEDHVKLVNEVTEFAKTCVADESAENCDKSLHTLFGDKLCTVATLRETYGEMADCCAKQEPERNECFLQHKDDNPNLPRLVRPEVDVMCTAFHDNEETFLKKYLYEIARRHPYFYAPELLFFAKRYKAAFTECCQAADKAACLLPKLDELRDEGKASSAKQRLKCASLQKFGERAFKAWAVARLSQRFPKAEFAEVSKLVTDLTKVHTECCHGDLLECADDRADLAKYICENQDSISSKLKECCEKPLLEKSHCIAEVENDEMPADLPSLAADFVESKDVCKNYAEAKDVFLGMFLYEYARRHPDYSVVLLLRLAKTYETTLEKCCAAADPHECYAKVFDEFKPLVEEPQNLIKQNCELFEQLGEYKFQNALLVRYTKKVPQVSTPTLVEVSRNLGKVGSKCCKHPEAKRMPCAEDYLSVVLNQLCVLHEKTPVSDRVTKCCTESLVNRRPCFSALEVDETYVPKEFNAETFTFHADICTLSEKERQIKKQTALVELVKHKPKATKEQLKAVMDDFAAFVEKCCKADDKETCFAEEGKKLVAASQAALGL
Compound,MIC (M. tuberculosis H37Rv) [mg/L],CC50 (in vitro) [mg/L],further results
"NC(=O)C(CC(=O)c1cccc(Oc2ccccc2)c1)c1ccccc1 (centres unmarked) [Compound 5a, 4-Oxo-4-(3-phenoxyphenyl)-2-phenylbutanamide]",> 100,> 300,–
"Cc1ccc(C(CC(=O)c2cccc(Oc3ccccc3)c2)C(N)=O)cc1 (centres unmarked) [Compound 5b, 4-Oxo-4-(3-phenoxyphenyl)-2-p-tolylbutanamide]",> 100,> 300,–
"NC(=O)C(CC(=O)c1ccc(Oc2ccccc2)c(O)c1)c1ccccc1 (centres unmarked) [Compound 10a, 4-(3-Hydroxy-4-phenoxyphenyl)-4-oxo-2-phenylbutanamide]",20,> 300,–
"Cc1ccc(C(CC(=O)c2ccc(Oc3ccccc3)c(O)c2)C(N)=O)cc1 (centres unmarked) [Compound 10b, 4-(3-Hydroxy-4-phenoxyphenyl)-4-oxo-2-p-tolylbutanamide]",12.5,> 300,pKa [1]: 7.59; fraction unbound (human serum albumin): 0.095; Percentage remaining ([2]; 15 minutes): 70.18%; Percentage remaining ([2]; 30 minutes): 57.49%; Percentage remaining ([2]; 1 hour): 50.68%; Percentage remaining ([2]; 2 hours): 40.35%
"COc1ccc(C(CC(=O)c2ccc(Oc3ccccc3)c(O)c2)C(N)=O)cc1 (centres unmarked) [Compound 10c, 4-(3-Hydroxy-4-phenoxyphenyl)-2-(4-methoxyphenyl)-4-oxobutanamide]",25,261,–
"NNC(=O)c1ccncc1 [Isoniazid, reference compound]",0.125,–,–
"Oc1cc(Cl)ccc1Oc1ccc(Cl)cc1Cl [Triclosan, reference compound]",12.5,> 300,plasma protein binding [3]: even higher than compound 10b
